Results from ChEMBL document CHEMBL3351323, “Exploitation of cholane scaffold for the discovery of potent and selective farnesoid X receptor (FXR) and G-protein coupled bile acid receptor 1 (GP-BAR1) ligands” (J Med Chem, 2014).
Active and inactive are the calls of the source. No cut-off for these calls is given here.

Legend:
[1] = molecular target: T1, G-protein coupled bile acid receptor 1 (Mus musculus) (UniProt Q80SS6); assay: Agonist activity at GP-BAR1 in mouse GLUTag cells assessed as increase in pro-glucagon mRNA expression at 10 uM by RT-PCR method; type: cell-based
T1 sequence (whole entry): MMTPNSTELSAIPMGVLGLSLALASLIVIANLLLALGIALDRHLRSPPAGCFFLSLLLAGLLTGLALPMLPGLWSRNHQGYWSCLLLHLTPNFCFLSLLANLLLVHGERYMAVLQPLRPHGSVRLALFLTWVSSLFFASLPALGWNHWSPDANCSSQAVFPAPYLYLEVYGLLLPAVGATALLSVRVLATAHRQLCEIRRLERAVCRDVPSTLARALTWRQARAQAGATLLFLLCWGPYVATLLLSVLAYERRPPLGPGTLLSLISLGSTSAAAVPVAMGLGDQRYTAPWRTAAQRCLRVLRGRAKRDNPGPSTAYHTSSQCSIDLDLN
Summary of the method: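 Murine GLUTag enteroendocrine cells (D-MEM, 10% FBS) treated at 10 μM. Pro-glucagon mRNA measured by SYBR real-time PCR in triplicate, normalized to GAPDH and expressed relative to untreated cells set to 1.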

Bile acid receptor = molecular target: T2, Bile acid receptor (Homo sapiens, UniProt Q96RI1); assay: Agonist activity at FXR (unknown origin) expressed in human HepG2 cells assessed as receptor transactivation at 100 nM to 50 uM […] by FXR response element driven HSP27-TK-luciferase reporter gene assay; type: cell-based
T2 sequence (Q96RI1 whole entry): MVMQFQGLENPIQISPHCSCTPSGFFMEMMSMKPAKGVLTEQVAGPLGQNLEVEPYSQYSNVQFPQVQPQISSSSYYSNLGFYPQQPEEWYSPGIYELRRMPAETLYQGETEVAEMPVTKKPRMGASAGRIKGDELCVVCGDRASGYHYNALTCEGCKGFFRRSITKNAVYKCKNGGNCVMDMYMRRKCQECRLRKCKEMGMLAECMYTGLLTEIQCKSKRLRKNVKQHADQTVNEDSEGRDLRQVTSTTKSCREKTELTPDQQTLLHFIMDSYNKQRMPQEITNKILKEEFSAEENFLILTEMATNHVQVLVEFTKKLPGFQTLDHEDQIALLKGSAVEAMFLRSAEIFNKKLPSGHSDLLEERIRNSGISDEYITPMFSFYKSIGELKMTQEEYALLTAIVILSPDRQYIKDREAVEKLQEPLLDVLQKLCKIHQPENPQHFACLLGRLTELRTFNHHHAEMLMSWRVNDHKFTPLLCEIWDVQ

[2] = molecular target: Liver X receptor (Homo sapiens) (UniProt Q13133+P55055); assay: Agonist activity at LXR (unknown origin) in human HepG2 cells assessed as receptor transactivation at 10 uM incubated for 18 hrs by Gal4 luciferase reporter gene assay; type: cell-based
Summary of the method: (§1)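 HepG2 cells transfected with a GAL4-UAS luciferase reporter, Renilla vector and GAL4 DNA-binding domain fusions of the GR, LXR or PPARγ ligand-binding domain; 48 h later stimulated 18 h at 10 μM beside the matching reference agonist (dexamethasone, GW3965, rosiglitazone). Three experiments, mean ± SE.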

[3] = molecular target: T3, Peroxisome proliferator-activated receptor gamma (Homo sapiens) (UniProt P37231); assay: Agonist activity at PPARgamma (unknown origin) in human HepG2 cells assessed as receptor transactivation at 10 uM incubated for 18 hrs by Gal4 luciferase reporter gene assay; type: cell-based; summary of the method: as §1
T3 sequence (whole entry): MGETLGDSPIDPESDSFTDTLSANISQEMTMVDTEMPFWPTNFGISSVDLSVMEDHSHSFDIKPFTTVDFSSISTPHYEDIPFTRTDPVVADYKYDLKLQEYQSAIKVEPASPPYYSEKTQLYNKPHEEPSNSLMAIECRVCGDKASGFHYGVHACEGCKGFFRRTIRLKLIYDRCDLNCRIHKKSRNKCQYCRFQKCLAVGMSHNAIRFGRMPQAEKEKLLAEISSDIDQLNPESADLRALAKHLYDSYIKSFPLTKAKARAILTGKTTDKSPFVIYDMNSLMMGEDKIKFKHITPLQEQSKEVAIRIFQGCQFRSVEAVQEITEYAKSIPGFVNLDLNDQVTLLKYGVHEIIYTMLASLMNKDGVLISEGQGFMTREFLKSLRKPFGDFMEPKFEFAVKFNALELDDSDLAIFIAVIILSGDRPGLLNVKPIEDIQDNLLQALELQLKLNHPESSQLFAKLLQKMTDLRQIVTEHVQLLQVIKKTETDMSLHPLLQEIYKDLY

[4] = molecular target: T4, G-protein coupled bile acid receptor 1 (Homo sapiens) (UniProt Q8TDU6); assay: Agonist activity at GP-BAR1 in human THP1 cells assessed as increase in cAMP level at 10 uM by enzyme immunoassay; type: functional, cell-based; conditions: THP-1
T4 sequence (whole entry): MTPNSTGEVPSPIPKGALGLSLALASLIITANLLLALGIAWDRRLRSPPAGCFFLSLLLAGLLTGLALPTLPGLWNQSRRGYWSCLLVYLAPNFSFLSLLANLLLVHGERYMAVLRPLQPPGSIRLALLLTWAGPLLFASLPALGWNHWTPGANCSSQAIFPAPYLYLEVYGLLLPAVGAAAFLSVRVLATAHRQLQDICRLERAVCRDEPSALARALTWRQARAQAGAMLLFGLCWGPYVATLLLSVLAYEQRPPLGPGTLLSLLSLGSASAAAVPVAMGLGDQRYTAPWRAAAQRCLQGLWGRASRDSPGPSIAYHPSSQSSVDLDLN
Summary of the method: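 THP-1 monocytes serum-starved overnight, then stimulated 30 min at 10 μM, with forskolin 10 μM as reference. cAMP measured by direct cAMP enzyme immunoassay. Three experiments, mean ± SE.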

[5] = molecular target: T5, G-protein coupled bile acid receptor 1 (Homo sapiens, UniProt Q8TDU6); assay: Agonist activity at GP-BAR1 (unknown origin) in human HEK293 cells assessed as receptor transactivation at 100 nM to 50 uM […] by CRE-driven luciferase reporter gene assay; type: functional, cell-based
T5 sequence (Q8TDU6 whole entry): T4 sequence (whole entry)

[6] = molecular target: T6, Glucocorticoid receptor (Homo sapiens) (UniProt P04150); assay: Agonist activity at GCR (unknown origin) in human HepG2 cells assessed as receptor transactivation at 10 uM incubated for 18 hrs by Gal4 luciferase reporter gene assay; type: cell-based; summary of the method: as §1
T6 sequence (whole entry): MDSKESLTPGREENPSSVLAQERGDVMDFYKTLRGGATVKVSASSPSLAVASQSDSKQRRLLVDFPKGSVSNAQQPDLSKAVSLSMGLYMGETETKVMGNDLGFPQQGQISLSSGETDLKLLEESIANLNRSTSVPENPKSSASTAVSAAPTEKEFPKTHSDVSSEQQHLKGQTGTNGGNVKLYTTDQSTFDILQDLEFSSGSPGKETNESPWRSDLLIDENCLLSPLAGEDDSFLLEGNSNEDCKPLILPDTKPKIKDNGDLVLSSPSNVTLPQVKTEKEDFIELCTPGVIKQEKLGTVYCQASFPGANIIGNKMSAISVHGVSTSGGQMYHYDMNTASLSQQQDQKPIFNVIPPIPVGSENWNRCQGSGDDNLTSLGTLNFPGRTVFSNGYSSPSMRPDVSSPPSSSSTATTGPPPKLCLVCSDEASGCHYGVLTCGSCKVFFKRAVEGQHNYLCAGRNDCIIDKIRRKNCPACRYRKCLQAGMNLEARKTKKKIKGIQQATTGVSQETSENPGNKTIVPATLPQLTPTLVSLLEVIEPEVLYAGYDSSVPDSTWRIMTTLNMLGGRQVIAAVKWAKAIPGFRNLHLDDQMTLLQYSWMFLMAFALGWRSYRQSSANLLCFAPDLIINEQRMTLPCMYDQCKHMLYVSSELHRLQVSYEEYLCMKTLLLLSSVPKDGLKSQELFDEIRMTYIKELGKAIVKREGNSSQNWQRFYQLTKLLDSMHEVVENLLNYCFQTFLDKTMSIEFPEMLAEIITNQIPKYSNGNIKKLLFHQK

[7] = molecular target: T7, Nuclear receptor subfamily 1 group I member 2 (Homo sapiens, UniProt O75469); assay: Agonist activity at PXR (unknown origin) in human HepG2 cells co-transfcted with RXR assessed as receptor transactivation at 10 uM incubated for 18 hrs by CYP3A4 promoter-TKLuc luciferase reporter gene assay; conditions: hepg2, 18 h
T7 sequence (O75469 whole entry): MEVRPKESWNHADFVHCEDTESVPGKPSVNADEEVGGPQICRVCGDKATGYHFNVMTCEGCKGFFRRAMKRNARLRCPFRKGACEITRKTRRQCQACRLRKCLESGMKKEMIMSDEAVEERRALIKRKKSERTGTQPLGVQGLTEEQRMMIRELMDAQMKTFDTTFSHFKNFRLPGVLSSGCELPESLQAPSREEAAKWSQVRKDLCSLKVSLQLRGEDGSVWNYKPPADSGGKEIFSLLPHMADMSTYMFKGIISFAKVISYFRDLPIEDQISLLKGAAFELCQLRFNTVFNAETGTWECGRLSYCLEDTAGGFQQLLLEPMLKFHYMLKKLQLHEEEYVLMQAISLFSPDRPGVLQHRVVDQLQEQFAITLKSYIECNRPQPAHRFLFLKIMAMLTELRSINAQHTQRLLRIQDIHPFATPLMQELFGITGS

[8] = molecular target: T8, Bile acid receptor (Homo sapiens) (UniProt Q96RI1); assay: Agonist activity at FXR in human HepG2 cells assessed as increase in BSEP mRNA expression at 10 uM by RT-PCR method; type: cell-based
T8 sequence (whole entry): T2 sequence (Q96RI1 whole entry)
Summary of the method: (§2)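 HepG2 cells treated at 10 μM. TRIzol RNA was DNase-treated and reverse transcribed with random primers, then SYBR real-time PCR run in triplicate (40 cycles, 95 °C/60 °C). Values normalized to GAPDH and expressed relative to untreated cells set to 1.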

[9] = molecular target: T8, Bile acid receptor (Homo sapiens); assay: Agonist activity at FXR in human HepG2 cells assessed as increase in SHP mRNA expression at 10 uM by RT-PCR method; type: cell-based; summary of the method: as §2
[10] = molecular target: T8, Bile acid receptor (Homo sapiens); assay: Agonist activity at FXR in human HepG2 cells assessed as increase in OSTalpha mRNA expression at 10 uM by RT-PCR method; type: cell-based; summary of the method: as §2

| SMILES | Activity [1] | EC50 (Bile acid receptor; hepg2) | Activity [2] | Activity [3] | Activity [4] | EC50 ([5]; read-out: EC50) [µM] | Activity [6] | Activity [7] | EC50 (Bile acid receptor; read-out: EC50) [µM] | Activity [8] | Activity [9] | Activity [10] | EC50 ([5]; hek293) |
| --- | --- | --- | --- | --- | --- | --- | --- | --- | --- | --- | --- | --- | --- |
| CC[C@@H]1[C@H](O)[C@@H]2[C@H](CC[C@]3(C)[C@@H]([C@H](C)CCCO)CC[C@@H]23)[C@@]2(C)CC[C@@H](O)C[C@@H]12 | Active | Not Active | inactive | inactive | Active | 1.03 | inactive | Active | – | – | – | – | – |
| C[C@H](CCCOS(=O)(=O)[O-])[C@H]1CC[C@H]2[C@@H]3[C@H](O)C[C@@H]4CCCC[C@]4(C)[C@H]3CC[C@]12C.[Na+] | inactive | – | inactive | inactive | – | – | inactive | Active | 9 | Active | Active | Active | Not Active |
| CC[C@H]1[C@@H](O)[C@@H]2[C@H](CC[C@]3(C)[C@@H]([C@H](C)CCO)CC[C@@H]23)[C@@]2(C)CC[C@@H](O)C[C@@H]12 | Active | – | inactive | inactive | Active | – | inactive | Active | – | Active | Active | Active | – |
